The values that follow come from ChEMBL document CHEMBL1250446, “Novel targets for Huntington's disease in an mTOR-independent autophagy pathway” (Nat Chem Biol, 2008).

Series [1] relates to COS-7. The series is described as follows: Induction of autophagy in african green monkey COS7 cells expressing PLC-epsilon assessed as calpain activation at 2.5 uM after 30 mins by immunoblotting analysis. The class given is functional, cell-based. Particulars: Chlorocebus aethiops. The method, boiled down: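 Calpain activation in COS-7 after 30 min exposure, alongside 2.5 μM thapsigargin where applied; immunoblot of the active calpain small subunit.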
Background: In western blotting, separated proteins are transferred to a membrane and probed.

The test system of series [2] is SK-N-MC. The series is described as follows: Cytotoxicity against human SK-N-MC cells expressing EGFP-HDQ74 at 1 uM after 48 hrs. The class given is cell-based.
Series [3] concerns SK-N-SH (Homo sapiens). The series is described as follows: Induction of autophagy in human SK-N-SH cells expressing EGFP-HDQ74 assessed as reduction in EGFP-HDQ74 aggregation at 1 uM after 48 hrs by densitometric analysis.
In series [4] the test system is COS-7. The series is described as follows: Induction of autophagy in african green monkey COS7 cells assessed as intracytosolic calcium concentration nu calpain activation assay. The following applies: Chlorocebus aethiops. The class given is functional, cell-based.
Series [5] has as its system COS-7. The series is described as follows: Induction of autophagy in african green monkey COS7 cells expressing EGFP-HDQ74 assessed as EGFP-HDQ74 aggregation at 2.5 uM after 48 hrs. The class given is functional, cell-based. The following applies: Chlorocebus aethiops. The method, boiled down:
(§1)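 COS-7 cells transfected with EGFP-HDQ74 (1.5 μg/well) for 4 h, then exposed for the last 24 h of a 48 h post-transfection period. ALLM (50 μM) was added 15 min before thapsigargin. Cells fixed in 4% PFA with DAPI mount; ~200 EGFP-positive cells per sample scored blinded for aggregates. Triplicate, at least twice; odds ratios.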

For series [6], the system named is COS-7. The series is described as follows: Induction of autophagy in african green monkey COS7 cells expressing EGFP-Atg5 assessed as increase in Atg5 level at 10 uM after 48 hrs by immunoblotting analysis. The class given is functional, cell-based. Particulars: Chlorocebus aethiops. The gist of the method:
(§2)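 COS-7 cells co-transfected 4 h with EGFP-Atg5 plus EGFP as transfection control (3:1 ratio), then treated. Atg5 level and cleavage assessed by immunoblotting.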

Series [7] deals with COS-7. The series is described as follows: Induction of autophagy in african green monkey COS7 cells assessed as increase in LC-3-2 positive vesicles at 2.5 uM after 2 hrs by immunofluorescence analysis n presence of 400 nM bafilomycin A1. The class given is functional, cell-based. Particulars: Chlorocebus aethiops.
For series [8], the system named is COS-7. The series is described as follows: Induction of autophagy in african green monkey COS7 cells assessed as increase in LC-3-2 positive vesicles at 2.5 uM after 2 hrs by immunofluorescence analysis. The class given is functional, cell-based. The following applies: Chlorocebus aethiops. The gist of the method:
(§3)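 COS-7 cells treated 2 h, fixed in 4% paraformaldehyde, then immunostained with anti-LC3 and Alexa-conjugated secondary antibodies. LC3-positive vesicles imaged by confocal microscopy (63x oil lens) at room temperature.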

Series [9] deals with PC-12. The series is described as follows: Induction of autophagy in rat stable inducible PC12 cells expressing A53T alpha-synuclein assessed as A53T alpha-synuclein clearance at 2.5 uM after 24 hrs by densitometric analysis in presence of 50 uM ALLM. The class given is functional, cell-based. The method, boiled down: (§4)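 Stable inducible PC12 line: A53T α-synuclein (HA-tagged) induced with 1 μg/ml doxycycline for 48 h, then switched off by doxycycline removal for 24 h during treatment. For ALLM (50 μM), 15 min pre-treatment. Anti-HA immunoblot, densitometry relative to actin; DMSO control.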

In series [10] the test system is COS-7. As to the kind of experiment: Induction of autophagy in african green monkey COS7 cells expressing EGFP-HDQ74 assessed as EGFP-HDQ74 aggregation at 2.5 uM after 48 hrs in presence of 50 uM ALLM. The class given is functional, cell-based. Particulars: Chlorocebus aethiops. The method, boiled down:
as §1

Series [11] relates to COS-7. The series is described as follows: Effect on mTOR-signaling in african green monkey COS7 cells assessed as phospho-S6K at 2.5 uM by immunoblotting analysis. The following applies: Chlorocebus aethiops. The class given is cell-based. The gist of the method:
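COS-7 cells exposed 24 h (0.2 μM rapamycin as positive control for mTOR inhibition); lysates immunoblotted for phospho-S6K, with densitometry of phospho-S6K relative to total S6K.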

In series [12] the test system is PC-12. The series is described as follows: Induction of autophagy in rat stable inducible PC12 cells expressing A53T alpha-synuclein assessed as A53T alpha-synuclein clearance at 2.5 uM after 24 hrs by densitometric analysis. The class given is functional, cell-based. The method, boiled down: as §4
The subject of series [13] is COS-7. As to the kind of experiment: Induction of autophagy in african green monkey COS7 cells assessed as increase in steady state LC-3 positive vesicles at 2.5 uM after 2 hrs by immunofluorescence analysis. The class given is functional, cell-based. The following applies: Chlorocebus aethiops. The gist of the method:
as §3

Series [14] deals with COS-7. The series is described as follows: Induction of autophagy in african green monkey COS7 cells expressing EGFP-Atg5 assessed as increase in Atg5 level at 2.5 uM after 48 hrs by immunoblotting analysis. The class given is functional, cell-based. Particulars: Chlorocebus aethiops. The method, boiled down:
as §2

In series [15] the test system is SK-N-MC. As to the kind of experiment: Induction of autophagy in Atg positive human SK-N-MC cells expressing EGFP-HDQ74 at 1 uM after 48 hrs. The class given is functional, cell-based.
For the next series, the species on record is Mus musculus. As to the kind of experiment: Induction of autophagy in Atg deficient mouse […] expressing EGFP-HDQ74 at 1 uM after 48 hrs. The class given is functional.
Series [16] relates to SK-N-SH (Homo sapiens). As to the kind of experiment: Induction of autophagy in human SK-N-SH cells assessed as increase in LC3-2 level at 3 uM after 24 hrs by immunoblotting analysis.
For series [17], the system named is COS-7. As to the kind of experiment: Induction of autophagy in african green monkey COS7 cells expressing EGFP-HDQ74 assessed as huntingtin mutant aggregation at 10 uM after 48 hrs. Particulars: Chlorocebus aethiops. The class given is functional, cell-based. The gist of the method:
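COS-7 cells seeded at 1×10⁵/well for 24 h, then transfected with pEGFP-HDQ74 (1.5 μg/well) using LipofectAMINE for 4 h. Compound added, and cells fixed at 48 h and mounted in DAPI. About 200 EGFP-positive cells per sample were scored for presence of aggregates by a blinded observer. Triplicate, at least twice.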

Active and inactive are the calls of the source. The calls are words filed in the database; no cut-off is given here.

For `O=C(Nc1ncnc2c1ncn2[C@@H]1O[C@@H]2COP(=O)(O)O[C@H]2[C@H]1O)c1ccccc1`, the outcome with COS-7 [1] was Active.

Turning to `CCOC(=O)C1=C(C)NC(C)=C(C(=O)OC)C1c1cccc([N+](=O)[O-])c1` (stereo not drawn) [NITRENDIPINE], the Activity entry with SK-N-MC [2] is given as “Non-toxic”. Further, the outcome in the series with SK-N-SH (Homo sapiens) [3] was Active.

On to `C/C=C(/C)C(=O)O[C@H]1C(C)=C2[C@H]([C@@H]1OC(=O)CCCCCCC)[C@@](C)(OC(C)=O)C[C@H](OC(=O)CCC)[C@@]1(O)[C@H]2OC(=O)[C@@]1(C)O`, for which the result in the series with COS-7 [4], in the series on COS-7 [5], in the series with COS-7 [7], in the series with COS-7 [11] and in the series with PC-12 [12] was inactive. Moreover, the result in the series with COS-7 [6], in the series with COS-7 [8], with PC-12 [9], in the series with COS-7 [10], in the series on COS-7 [13] and with COS-7 [14] was Active.

In the case of `Nc1cc(N2CCCCC2)nc(N)[n+]1[O-]` [MINOXIDIL], the result in the series on SK-N-MC [15], in the series with SK-N-SH (Homo sapiens) [3] and with SK-N-SH (Homo sapiens) [16] was Active. Moreover, in the series listed under Mus musculus, the outcome was inactive. The Activity entry with SK-N-MC [2] was “Non-toxic”.

With `CN(C)C(=O)C(CCN1CCC(O)(c2ccc(Cl)cc2)CC1)(c1ccccc1)c1ccccc1` [LOPERAMIDE], the Activity entry with SK-N-MC [2] is reported as “Non-toxic”. Further, the outcome in the series with SK-N-SH (Homo sapiens) [3] was Active.

For the compound `CCCCc1oc2ccccc2c1C(=O)c1cc(I)c(OCCN(CC)CC)c(I)c1` [AMIODARONE], the Activity result in the series with SK-N-MC [2] is recorded as “Non-toxic”. The result in the series on SK-N-SH (Homo sapiens) [3] was Active.

Regarding `COCCOC(=O)C1=C(C)NC(C)=C(C(=O)OC(C)C)C1c1cccc([N+](=O)[O-])c1` (stereo not drawn) [NIMODIPINE], in the series with SK-N-MC [2], the Activity entry was “Non-toxic”. Besides, the result in the series with SK-N-SH (Homo sapiens) [3] was Active.

With `CO[C@@H]1[C@@H]2OP(=O)(O)OC[C@H]2O[C@H]1n1c(Sc2ccc(Cl)cc2)nc2c(N)ncnc21`, the result in the series on COS-7 [17] and in the series with COS-7 [1] was inactive.

Consider `Clc1cccc(Cl)c1N=C1NCCN1` [CLONIDINE], for which, in the series with SK-N-MC [2], the Activity result is “Non-toxic”.
